Results of several laboratories.
Protocols differ between the studies behind these lines.
CDK9: Cyclin-dependent kinase 9 (CDK9, Homo sapiens, UniProt P50750)

Compound	target	test	system	setting	quantity	result
COc1ccc2[nH]c3c4[nH]c5ccc(OC)cc5c4c4c(c3c2c1)C(=O)NC4=O	CDK9	binding	–	1 µM	remaining binding	58%
CC(C)(C)c1cnc(CSc2cnc(NC(=O)C3CCN(C(=O)CCOCCCN4Cc5cc6c(cc5C4)C(=O)N(C4CCC(=O)NC4=O)C6=O)CC3)s2)o1 (stereo not drawn)	CDK9	protein level, degrader, western blot	TC-71	25 nM	inhibition	85.1%
Cc1cc(S(=O)(=O)N[C@H]2CC[C@H](CN3CCN(c4ccc(C5CCC(=O)NC5=O)cc4F)CC3)CC2)ccc1Nc1ncc(C(F)(F)F)c(N2CCC[C@](C)(O)C2)n1 (stereo partly drawn)	CDK9	binding, competition with immobilised ligand	–	1 µM	remaining binding	78%
Cc1ccc(NC(=O)c2ccnc(C(F)(F)F)c2)cc1-c1cc(OCCO)nc(N2CCOCC2)c1	CDK9	binding	–	1 µM	remaining binding	100%
CNS(=O)(=O)c1ccc(Nc2ncc(C(F)(F)F)c(N3CCC[C@](C)(O)C3)n2)c(C)c1	CDK9	binding, competition with immobilised ligand	–	1 µM	remaining binding	98%
COc1ccc2oc(-c3ccc4nc(N)oc4c3)c/c(=N\c3ccccc3NC(=O)CCN)c2c1	Cyclin-dependent kinase 9, with cyclin T1 (CDK9, Homo sapiens, UniProt P50750)	binding	–	1 µM	remaining binding	93%
CC(C)(C)c1cnc(CSc2cnc(NC(=O)C3CCN(C(=O)CCOCCN4Cc5cc6c(cc5C4)C(=O)N(C4CCC(=O)NC4=O)C6=O)CC3)s2)o1 (stereo not drawn)	CDK9	protein level, degrader, western blot	TC-71	25 nM	inhibition	87.5%
C=CC(=O)N1CCC([C@@H]2CCNc3c(C(N)=O)c(-c4ccc(Oc5ccccc5)cc4)nn32)CC1	CDK9	enzyme activity, inhibitor	–	1 µM	inhibition	0%
CC(C)(C)c1cnc(CSc2cnc(NC(=O)C3CCN(C(=O)CCCCCCCCCCCN4Cc5cc6c(cc5C4)C(=O)N(C4CCC(=O)NC4=O)C6=O)CC3)s2)o1 (stereo not drawn)	CDK9	protein level, degrader, western blot	TC-71	25 nM	inhibition	78%
C1=C/COCc2cc(ccc2OCCN2CCCC2)Nc2nccc(n2)-c2cccc(c2)COC/1	CDK9	binding	–	0.1 µM	remaining binding	64%
CC(C)(C)c1cnc(CSc2cnc(NC(=O)C3CCN(C(=O)COCCOCCN4Cc5cc6c(cc5C4)C(=O)N(C4CCC(=O)NC4=O)C6=O)CC3)s2)o1 (stereo not drawn)	CDK9	protein level, degrader, western blot	TC-71	25 nM	inhibition	80.7%
C=CC(=O)N1CCC[C@@H](n2nc(-c3ccc(Oc4ccccc4)cc3)c3c(N)ncnc32)C1	CDK9	enzyme activity, inhibitor	–	1 µM	inhibition	2%
